In ChEMBL document CHEMBL1125116 (J Med Chem, 1990):

What was measured:
Rattus norvegicus [1] = assay: Biodistribution of [125I]IBF in blood was determined in rats 15 minutes after intraveneous injection; format: ADME, organism-based; conditions: in vivo, iv, 0.25 h
Outline: (§1)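 Male Sprague–Dawley rats (225–300 g) with free access to food and water. Under halothane anesthesia they received [125I]IBF (8–10 μCi in 0.2 mL saline) into the femoral vein. Rats were killed by cardiac excision under halothane at the stated time. Organs were weighed and gamma-counted, and % dose/organ was taken against diluted aliquots of the injectate. Blood was assumed to be 7% of body weight and muscle 40%.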

Rattus norvegicus [2] = assay: Biodistribution of [125I]-IBF in liver was determined in rats 60 minutes after intraveneous injection; format: ADME, organism-based; conditions: in vivo, iv, 1 h; outline: as §1
Rattus norvegicus [3] = assay: Biodistribution of [125I]-IBF in heart was determined in rats 60 minutes after intraveneous injection; format: ADME, organism-based; conditions: in vivo, iv, 1 h; outline: as §1
Rattus norvegicus [4] = assay: Biodistribution of [125I]IBF in lung was determined in rats 2 minutes after intraveneous injection; format: ADME, organism-based; conditions: in vivo, iv; outline: as §1
Rattus norvegicus [5] = assay: Biodistribution of [125I]IBF in brain/blood was determined in rats 30 minutes after intraveneous injection; format: ADME, organism-based; conditions: in vivo, iv, 0.5 h
Rattus norvegicus [6] = assay: Biodistribution of [125I]IBF in muscle was determined in rats 2 minutes after intraveneous injection; format: ADME, organism-based, Muscle tissue; conditions: in vivo, iv; outline: as §1
Rattus norvegicus [7] = assay: Biodistribution of [125I]IBF in brain/blood was determined in rats 15 minutes after intraveneous injection; format: ADME, organism-based; conditions: in vivo, iv, 0.25 h
Rattus norvegicus [8] = assay: Biodistribution of [125I]IBF was in skin determined in rats 2 minutes after intraveneous injection; format: ADME, organism-based, Zone of skin; conditions: in vivo, iv
Outline: (§2)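 Male Sprague–Dawley rats (225–300 g) with free access to food and water were anesthetized with halothane. Each received 0.2 mL saline containing 8–10 μCi [125I]IBF into the femoral vein and was killed by cardiac excision under halothane at set times. Organs were weighed and gamma-counted, and uptake was calculated against diluted aliquots of the injected dose.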

Rattus norvegicus [9] = assay: Biodistribution of [125I]IBF in heart was determined in rats 15 minutes after intraveneous injection; format: ADME, organism-based; conditions: in vivo, iv, 0.25 h; outline: as §1
Rattus norvegicus [10] = assay: Biodistribution of [125I]-IBF in skin was determined in rats 120 minutes after intraveneous injection; format: ADME, organism-based, Zone of skin; conditions: in vivo, iv, 2 h; outline: as §1
Rattus norvegicus [11] = assay: Biodistribution of [125I]IBF in thyroid was determined in rats 120 minutes after intraveneous injection; format: ADME, organism-based, Thyroid gland; conditions: in vivo, iv, 2 h; outline: as §2
Rattus norvegicus [12] = assay: Biodistribution of [125I]IBF in kidney was determined in rats 15 minutes after intraveneous injection; format: ADME, organism-based; conditions: in vivo, iv, 0.25 h; outline: as §1
Rattus norvegicus [13] = assay: Biodistribution of [125I]-IBF in muscle was determined in rats 120 minutes after intraveneous injection; format: ADME, organism-based, Muscle tissue; conditions: in vivo, iv, 2 h; outline: as §1
Rattus norvegicus [14] = assay: Biodistribution of [125I]IBF in blood was determined in rats 30 minutes after intraveneous injection; format: ADME, organism-based; conditions: in vivo, iv, 0.5 h; outline: as §1
Rattus norvegicus [15] = assay: Biodistribution of [125I]IBF in heart was determined in rats 2 minutes after intraveneous injection; format: ADME, organism-based; conditions: in vivo, iv; outline: as §1
Rattus norvegicus [16] = assay: Biodistribution of [125I]IBF in lung was determined in rats 15 minutes after intraveneous injection; format: ADME, organism-based; conditions: in vivo, iv, 0.25 h; outline: as §1
Rattus norvegicus [17] = assay: Biodistribution of [125I]IBF in brain was determined in rats 15 minutes after intraveneous injection; format: ADME, organism-based; conditions: in vivo, iv, 0.25 h; outline: as §1
Rattus norvegicus [18] = assay: Biodistribution of [125I]IBF in skin was determined in rats 15 minutes after intraveneous injection; format: ADME, organism-based, Zone of skin; conditions: in vivo, iv, 0.25 h; outline: as §1
Rattus norvegicus [19] = assay: Biodistribution of [125I]IBF in striatum was determined in rats 2 minutes after intraveneous injection; format: ADME, organism-based; conditions: in vivo, iv; outline: as §2
Rattus norvegicus [20] = assay: Biodistribution of [125I]IBF in muscle was determined in rats 30 minutes after intraveneous injection; format: ADME, organism-based, Muscle tissue; conditions: in vivo, iv, 0.5 h; outline: as §1
Rattus norvegicus [21] = assay: Biodistribution of [125I]IBF in srtiatum was determined in rats 15 minutes after intraveneous injection; format: ADME, organism-based; conditions: in vivo, iv, 0.25 h
Rattus norvegicus [22] = assay: Biodistribution of [125I]IBF in lung was determined in rats 30 minutes after intraveneous injection; format: ADME, organism-based; conditions: in vivo, iv, 0.5 h; outline: as §1
Rattus norvegicus [23] = assay: Biodistribution of [125I]IBF in brain was determined in rats 60 minutes after intraveneous injection; format: ADME, organism-based; conditions: in vivo, iv, 1 h; outline: as §1
Rattus norvegicus [24] = assay: Biodistribution of [125I]IBF in brain/blood was determined in rats 60 minutes after intraveneous injection; format: ADME, organism-based; conditions: in vivo, iv, 1 h
Rattus norvegicus [25] = assay: Biodistribution of [125I]IBF in spleen was determined in rats 15 minutes after intraveneous injection; format: ADME, organism-based; conditions: in vivo, iv, 0.25 h; outline: as §1
Rattus norvegicus [26] = assay: Biodistribution of [125I]IBF in blood was determined in rats 120 minutes after intraveneous injection; format: ADME, organism-based; conditions: in vivo, iv, 2 h; outline: as §1
Rattus norvegicus [27] = assay: Biodistribution of [125I]IBF in brain was determined in rats 2 minutes after intraveneous injection; format: ADME, organism-based; conditions: in vivo, iv; outline: as §1
Rattus norvegicus [28] = assay: Biodistribution of [125I]IBF in liver was determined in rats 30 minutes after intraveneous injection; format: ADME, organism-based; conditions: in vivo, iv, 0.5 h; outline: as §1
Rattus norvegicus [29] = assay: Biodistribution of [125I]IBF in thyroid was determined in rats 15 minutes after intraveneous injection; format: ADME, organism-based, Thyroid gland; conditions: in vivo, iv, 0.25 h; outline: as §2
Rattus norvegicus [30] = assay: Biodistribution of [125I]IBF in kidney was determined in rats 60 minutes after intraveneous injection; format: ADME, organism-based; conditions: in vivo, iv, 1 h; outline: as §1

In the case of `CCN1CCC[C@H]1CNC(=O)c1cc(I)cc2c1OCC2`, the Dose/organ (Rattus norvegicus [1]) is reported as 1.8%, the Dose/organ (Rattus norvegicus [2]) is reported as 9.84% and the Dose/organ (Rattus norvegicus [3]) is reported as 0.05%. The Dose/organ (Rattus norvegicus [4]) was 6.14%, the Dose/organ (Rattus norvegicus [5]) was 2.26 and the Dose/organ (Rattus norvegicus [6]) was 11.25%. For the same compound, the Dose/organ (Rattus norvegicus [7]) was 3.01, the Dose/organ (Rattus norvegicus [8]) was 8.54% and the Dose/organ (Rattus norvegicus [9]) was 0.2%. For the same compound, the Dose/organ (Rattus norvegicus [10]) was 1.18%, the Dose/organ (Rattus norvegicus [11]) was 0.08% and the Dose/organ (Rattus norvegicus [12]) was 2.92%. It also gave a Dose/organ (Rattus norvegicus [13]) of 2.3%, a Dose/organ (Rattus norvegicus [14]) of 1.26% and a Dose/organ (Rattus norvegicus [15]) of 0.81%. The Dose/organ (Rattus norvegicus [16]) was 1.85%, the Dose/organ (Rattus norvegicus [17]) was 0.54% and the Dose/organ (Rattus norvegicus [18]) was 8.46%. For the same compound, the Dose/organ (Rattus norvegicus [19]) was 0.743%, the Dose/organ (Rattus norvegicus [20]) was 9% and the Dose/organ (Rattus norvegicus [21]) was 0.842%. For the same compound, the Dose/organ (Rattus norvegicus [22]) was 0.82%, the Dose/organ (Rattus norvegicus [23]) was 0.17% and the Dose/organ (Rattus norvegicus [24]) was 1.9. It also gave a Dose/organ (Rattus norvegicus [25]) of 0.58%, a Dose/organ (Rattus norvegicus [26]) of 0.23% and a Dose/organ (Rattus norvegicus [27]) of 0.98%. The Dose/organ (Rattus norvegicus [28]) was 11.59%, the Dose/organ (Rattus norvegicus [29]) was 0.03% and the Dose/organ (Rattus norvegicus [30]) was 1.01%.
